Source: ChEMBL document CHEMBL1151985, “Cytotoxic and antiplasmodial xanthones from Pentadesma butyracea” (J Nat Prod, 2009)
In brackets after ≈: the same amount, converted by molar mass. Activity calls are given as the source filed them. The rule behind the calls is not given here.

Columns and labels:
Plasmodium falciparum = assay: Antiplasmodial activity […] against chloroquine-resistant Plasmodium falciparum FcB1 by [3H]hypoxanthine uptake; assay type: functional, organism-based; conditions: FcB1/Columbia
Outline: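 P. falciparum cultured continuously and synchronized by 5% D-sorbitol lysis. Parasites incubated with compound for 48 h, with [3H]-hypoxanthine added 24 h before freezing. Plates freeze-thawed, harvested onto glass fibre filters, and incorporation read by beta counting. IC50 from linear least-squares regression; chloroquine as positive control.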

MCF7 = assay: Cytotoxicity against human MCF7 cells assessed as [3H]hypoxanthin incorporation after 24 to 72 hrs; assay type: functional, cell-based
Outline: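 MCF-7 cells kept as for the parasite culture but with 5% fetal calf serum in place of 5% human serum. Seeded at 2 × 10^4 cells/well, then exposed to compound. Growth read by [3H]-hypoxanthine incorporation after 24 and 72 h incubation, run as for the P. falciparum assay: plates frozen and thawed, harvested on glass fibre filters, beta-counted. IC50 from linear least-squares regression. Doxorubicin as positive control.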

[1] = Ratio IC50 for human MCF7 cells to IC50 for chloroquine-resistant Plasmodium falciparum FcB1; assay type: functional

Compound	IC50 (Plasmodium falciparum) [µg/mL]	IC50 (MCF7) [µg/mL]	Ratio IC50 [1]	Activity (MCF7)
COc1c(O)cc2oc3cc(O)cc(O)c3c(=O)c2c1CC=C(C)CCCC(C)(C)O [BUTYRAXANTHONE D]	10 (≈ 23.3 µM)	1.3 (≈ 3.03 µM)	<0.13	
COc1c(O)cc2oc3cc4c(c(O)c3c(=O)c2c1CC=C(C)C)C=CC(C)(C)O4 [MANGOSTANIN]	> 1.9	3.9 (≈ 9.55 µM)	<2.05	
COc1c(O)cc2oc3cc(O)c(CC=C(C)C)c(O)c3c(=O)c2c1CC=C(C)C [MANGOSTIN]	2.9 (≈ 7.07 µM)	3.5 (≈ 8.53 µM)	1.21	
CC(C)=CCc1c(O)c(CC=C(C)C)c2oc3c(O)ccc(O)c3c(=O)c2c1O [GARTANIN]	3.1 (≈ 7.82 µM)	1.2 (≈ 3.03 µM)	0.39	
COc1c(O)cc2oc3cc(O)cc(O)c3c(=O)c2c1C/C=C(\C)CCC=C(C)C [RUBRAXANTHONE]	3.4 (≈ 8.28 µM)	2.6 (≈ 6.33 µM)	0.76	
CC(C)=CCc1c(O)cc2oc3c(CC=C(C)C)c(O)c(O)c(CC=C(C)C)c3c(=O)c2c1O [GARCINONE E]	2.8 (≈ 6.03 µM)	1.5 (≈ 3.23 µM)	0.54	
COc1c(O)cc2oc3cc(O)c(C/C=C(\C)CCC=C(C)C)c(O)c3c(=O)c2c1CC=C(C)C [BUTYRAXANTHONE A]	3 (≈ 6.27 µM)	3.5 (≈ 7.31 µM)	1.17	
CC(C)=CCc1c(O)c(O)c(CC=C(C)C)c2c(=O)c3c(O)c4c(cc3oc12)OC(C)(C)C=C4 [BUTYRAXANTHONE B]	2.7 (≈ 5.84 µM)	3.3 (≈ 7.13 µM)	1.22	
CCN(CC)CCCC(C)Nc1ccnc2cc(Cl)ccc12 (centres undefined) [CHLOROQUINE]		> 100		
CC(C)=CCc1c(O)cc2oc3c(CC=C(C)C)c(O)c4c(c3c(=O)c2c1O)C=CC(C)(C)O4 [TOVOPHYLLINE A]	2.8 (≈ 6.05 µM)	2.6 (≈ 5.62 µM)	0.93	
CC(C)=CCc1c(O)cc2oc3c(CC=C(C)C)c(O)c4c(c3c(=O)c2c1O)CC(O)C(C)(C)O4 (centres undefined)				Active
